# Activity calls are given as the source filed them.
# Legend:
# [1] = molecular target: Serotonin 2 (5-HT2) receptor (Rattus norvegicus) (UniProt P30994+P08909+P14842); experiment: Binding affinity towards 5-hydroxytryptamine 2 receptor at 1.0 uM concentration; format: protein assay
# Procedure, shortened: (§1)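 Rat brain crude synaptic membranes in 20 mM NaHEPES pH 7.5. Ligands: α1 cortex […] 0.4 nM, nonspecific with (-)-NE 100 μM, 30 min at 25 °C. […] D2 striatum [3H]spiperone 0.05 nM with (+)-butaclamol 1 μM, 45 min at 37 °C. S1 cortex [3H]5-HT 1 nM plus glutathione and MgCl2, with 5-HT 10 μM, 20 min at 37 °C. […] Samples filtered on GF/B and counted.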
# [2] = organism: Mus musculus; experiment: Antagonism of tetrabenazine (TBZ)-induced depression in mice measured for ptosis; format: functional; conditions: Mus musculus; read-out: ED50
# Procedure, shortened: (§2)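 Nonfasted male Swiss Webster mice, 18–24 g, ten per dose level and in saline controls. Test compound given ip 30 min before tetrabenazine 32 mg/kg ip; dose expressed as free base. Motor activity and ptosis scored. Control response ≤90% corrected by Abbott's formula.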
# [3] = organism: Mus musculus; experiment: Antagonism of tetrabenazine (TBZ)-induced depression measured in mice by motor activity; format: functional; conditions: Mus musculus; read-out: ED50; procedure, shortened: as §2
# [4] = organism: Mus musculus; experiment: Gross behavioral effects ascertained in mice; W indicates weak stimulant or depressant activity of little significance.; format: functional, organism-based
# Procedure, shortened: (§3)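 Male Swiss Webster mice, 18–24 g, three per dose, given ip doses of 1, 3, 10, 30, 100 and 300 mg/kg. Observed for gross behavior and held for 4 days. Scored as weak (W), stimulant (S), depressant (D) or convulsant (C).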
# [5] = molecular target: Serotonin 1 (5-HT1) receptor (Rattus norvegicus) (UniProt P28564+P30940+P19327+P28565); experiment: Binding affinity towards serotonin S1 receptor at 1.0 uM; format: protein assay; procedure, shortened: as §1
# [6] = molecular target: D(2) dopamine receptor (Rattus norvegicus) (UniProt P61169); experiment: Binding affinity towards dopamine receptor D2 at 1.0 uM concentration; procedure, shortened: as §1
# Sequence of D(2) dopamine receptor (Rattus norvegicus) (P61169 whole entry): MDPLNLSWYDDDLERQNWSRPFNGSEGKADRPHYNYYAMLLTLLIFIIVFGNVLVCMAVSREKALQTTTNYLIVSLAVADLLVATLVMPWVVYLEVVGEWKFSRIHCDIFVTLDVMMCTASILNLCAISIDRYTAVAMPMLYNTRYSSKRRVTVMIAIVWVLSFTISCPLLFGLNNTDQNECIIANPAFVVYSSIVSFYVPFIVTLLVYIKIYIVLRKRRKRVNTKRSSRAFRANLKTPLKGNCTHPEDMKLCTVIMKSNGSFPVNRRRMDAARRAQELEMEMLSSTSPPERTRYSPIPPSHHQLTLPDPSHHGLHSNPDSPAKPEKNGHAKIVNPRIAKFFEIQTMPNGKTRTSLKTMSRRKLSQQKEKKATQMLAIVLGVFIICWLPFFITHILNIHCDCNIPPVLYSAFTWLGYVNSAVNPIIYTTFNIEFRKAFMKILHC
# [7] = organism: Rattus norvegicus; experiment: Ability to inhibit the uptake of tritiated norepinephrine (NE) at 0.1 uM concentration; format: functional
# Procedure, shortened: (§4)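 Male Wistar rat brain synaptosomes (P2 fraction): hypothalamus for NE, striatum for DA, cerebral cortex for 5-HT. Buffer is Tris- or HEPES-buffered salt medium with glucose, ascorbate and nialamide, pH 7.4 at 37 °C. Preincubated 10 min at 37 °C with compound. Uptake started with [3H]NE 100–300 nM, [3H]DA 50–300 nM or [3H]5-HT 100–200 nM, incubated 3 min (DA) or 6–10 min (NE, 5-HT). Blanks held on ice. Filtered, counted by scintillation.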
# [8] = molecular target: Sodium-dependent serotonin transporter (Rattus norvegicus) (UniProt P31652); experiment: Inhibition of tritiated serotonin(5-HT) uptake at 0.1 uM concentration; format: functional; procedure, shortened: as §4
# Sequence of Sodium-dependent serotonin transporter (Rattus norvegicus) (P31652 whole entry): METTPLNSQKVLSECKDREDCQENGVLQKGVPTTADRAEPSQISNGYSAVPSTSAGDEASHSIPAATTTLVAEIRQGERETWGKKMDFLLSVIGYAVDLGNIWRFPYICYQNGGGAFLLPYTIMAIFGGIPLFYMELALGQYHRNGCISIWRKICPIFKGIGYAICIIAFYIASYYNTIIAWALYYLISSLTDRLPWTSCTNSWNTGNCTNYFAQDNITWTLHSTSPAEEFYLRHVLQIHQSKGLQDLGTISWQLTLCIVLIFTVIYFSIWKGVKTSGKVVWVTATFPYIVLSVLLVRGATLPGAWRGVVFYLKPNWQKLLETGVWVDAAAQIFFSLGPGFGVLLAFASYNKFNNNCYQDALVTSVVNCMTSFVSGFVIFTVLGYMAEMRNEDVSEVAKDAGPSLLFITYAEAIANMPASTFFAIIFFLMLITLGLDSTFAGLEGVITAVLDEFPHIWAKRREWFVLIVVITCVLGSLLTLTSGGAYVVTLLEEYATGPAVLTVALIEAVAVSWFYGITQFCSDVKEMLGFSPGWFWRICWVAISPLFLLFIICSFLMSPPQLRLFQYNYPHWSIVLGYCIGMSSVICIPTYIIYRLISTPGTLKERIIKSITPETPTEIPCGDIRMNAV
# [9] = molecular target: T1, Adrenergic receptor alpha-1 (Rattus norvegicus, UniProt P15823+P23944+P43140); experiment: Binding affinity towards alpha-1 adrenergic receptor; format: protein assay
# T1 sequence (P15823 whole entry): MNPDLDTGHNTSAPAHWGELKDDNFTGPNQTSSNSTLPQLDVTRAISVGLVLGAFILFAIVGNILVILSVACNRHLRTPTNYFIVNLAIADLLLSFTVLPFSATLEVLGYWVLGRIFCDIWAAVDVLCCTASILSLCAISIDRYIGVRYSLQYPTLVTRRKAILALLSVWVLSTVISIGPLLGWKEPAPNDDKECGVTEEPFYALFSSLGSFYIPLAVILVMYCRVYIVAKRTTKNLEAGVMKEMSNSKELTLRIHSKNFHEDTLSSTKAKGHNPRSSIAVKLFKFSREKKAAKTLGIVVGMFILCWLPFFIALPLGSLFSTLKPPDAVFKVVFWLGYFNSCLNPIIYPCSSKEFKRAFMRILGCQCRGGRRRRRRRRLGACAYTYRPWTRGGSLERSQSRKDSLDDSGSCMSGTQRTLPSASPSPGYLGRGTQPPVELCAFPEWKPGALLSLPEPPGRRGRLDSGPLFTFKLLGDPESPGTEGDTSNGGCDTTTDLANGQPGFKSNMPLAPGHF
# T1 sequence (P23944 whole entry): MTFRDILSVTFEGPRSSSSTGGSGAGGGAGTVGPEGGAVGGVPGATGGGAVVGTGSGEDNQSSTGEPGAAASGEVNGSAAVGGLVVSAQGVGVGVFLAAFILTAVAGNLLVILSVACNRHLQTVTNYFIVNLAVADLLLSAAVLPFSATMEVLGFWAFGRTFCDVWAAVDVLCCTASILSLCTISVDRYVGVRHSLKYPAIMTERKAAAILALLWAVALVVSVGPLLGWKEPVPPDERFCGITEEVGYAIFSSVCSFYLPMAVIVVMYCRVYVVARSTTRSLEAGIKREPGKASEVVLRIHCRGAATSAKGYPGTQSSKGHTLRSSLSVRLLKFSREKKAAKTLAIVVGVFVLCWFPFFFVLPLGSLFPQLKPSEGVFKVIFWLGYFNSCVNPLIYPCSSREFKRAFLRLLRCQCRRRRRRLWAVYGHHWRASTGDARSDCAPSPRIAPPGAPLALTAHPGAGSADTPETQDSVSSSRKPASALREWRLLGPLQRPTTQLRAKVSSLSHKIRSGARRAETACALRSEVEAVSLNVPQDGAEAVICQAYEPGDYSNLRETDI
# T1 sequence (P43140 whole entry): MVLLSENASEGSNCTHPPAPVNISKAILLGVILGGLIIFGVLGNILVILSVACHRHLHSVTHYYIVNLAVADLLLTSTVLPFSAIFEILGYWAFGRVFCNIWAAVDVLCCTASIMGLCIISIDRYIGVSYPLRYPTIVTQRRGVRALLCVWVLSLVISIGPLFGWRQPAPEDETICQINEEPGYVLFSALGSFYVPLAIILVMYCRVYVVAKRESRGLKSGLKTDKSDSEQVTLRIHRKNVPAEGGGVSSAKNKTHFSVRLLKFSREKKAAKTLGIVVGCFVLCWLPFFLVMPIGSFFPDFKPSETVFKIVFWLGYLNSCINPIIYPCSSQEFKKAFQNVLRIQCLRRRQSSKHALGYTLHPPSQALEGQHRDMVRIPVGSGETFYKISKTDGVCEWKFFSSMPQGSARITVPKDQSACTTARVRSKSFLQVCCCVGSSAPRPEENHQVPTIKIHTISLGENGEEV
# [10] = molecular target: Sodium-dependent dopamine transporter (Rattus norvegicus) (UniProt P23977); experiment: Inhibition of tritiated dopamine (DA) uptake at 0.1 uM concentration; format: functional; procedure, shortened: as §4
# Sequence of Sodium-dependent dopamine transporter (Rattus norvegicus) (P23977 whole entry): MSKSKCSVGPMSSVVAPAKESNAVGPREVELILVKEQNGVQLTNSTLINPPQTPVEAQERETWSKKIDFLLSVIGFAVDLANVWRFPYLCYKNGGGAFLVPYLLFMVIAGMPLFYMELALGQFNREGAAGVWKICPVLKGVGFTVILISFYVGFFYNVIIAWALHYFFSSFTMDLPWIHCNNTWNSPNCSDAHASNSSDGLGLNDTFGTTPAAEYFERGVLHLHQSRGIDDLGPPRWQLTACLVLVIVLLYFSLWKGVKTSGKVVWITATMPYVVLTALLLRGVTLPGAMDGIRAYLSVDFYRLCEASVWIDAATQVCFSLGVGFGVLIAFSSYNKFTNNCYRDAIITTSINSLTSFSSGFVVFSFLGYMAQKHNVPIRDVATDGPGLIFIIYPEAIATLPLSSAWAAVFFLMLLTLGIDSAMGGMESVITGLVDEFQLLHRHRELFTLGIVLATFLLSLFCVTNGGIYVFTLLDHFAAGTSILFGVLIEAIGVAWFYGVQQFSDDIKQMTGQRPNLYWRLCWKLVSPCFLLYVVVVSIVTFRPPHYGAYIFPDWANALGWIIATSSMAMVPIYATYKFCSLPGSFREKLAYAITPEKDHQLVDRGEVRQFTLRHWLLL
# [11] = molecular target: Muscarinic acetylcholine receptor (Rattus norvegicus) (UniProt P08482+P08483+P08485+P08911+P10980); experiment: Binding affinity towards Muscarinic acetylcholine receptor at 1.0 uM concentration; format: protein assay
# [12] = molecular target: Adrenergic receptor alpha-1 (Rattus norvegicus) (UniProt P15823+P23944+P43140); experiment: Binding affinity towards alpha-1 adrenergic receptor at 1.0 uM concentration; format: protein assay; procedure, shortened: as §1
# [13] = molecular target: Sodium-dependent dopamine transporter (Rattus norvegicus, UniProt P23977); experiment: Inhibition of the uptake of tritiated dopamine (DA) in rat synaptosomes; format: subcellular, Brain
# Sequence of Sodium-dependent dopamine transporter (P23977 whole entry): as above
# [14] = molecular target: Norepinephrine transporter (Rattus norvegicus, UniProt Q9WTR4); experiment: Inhibition of uptake of tritiated norepinephrine (NE) in rat synaptosomes; format: subcellular, Brain
# Sequence of Norepinephrine transporter (Q9WTR4 whole entry): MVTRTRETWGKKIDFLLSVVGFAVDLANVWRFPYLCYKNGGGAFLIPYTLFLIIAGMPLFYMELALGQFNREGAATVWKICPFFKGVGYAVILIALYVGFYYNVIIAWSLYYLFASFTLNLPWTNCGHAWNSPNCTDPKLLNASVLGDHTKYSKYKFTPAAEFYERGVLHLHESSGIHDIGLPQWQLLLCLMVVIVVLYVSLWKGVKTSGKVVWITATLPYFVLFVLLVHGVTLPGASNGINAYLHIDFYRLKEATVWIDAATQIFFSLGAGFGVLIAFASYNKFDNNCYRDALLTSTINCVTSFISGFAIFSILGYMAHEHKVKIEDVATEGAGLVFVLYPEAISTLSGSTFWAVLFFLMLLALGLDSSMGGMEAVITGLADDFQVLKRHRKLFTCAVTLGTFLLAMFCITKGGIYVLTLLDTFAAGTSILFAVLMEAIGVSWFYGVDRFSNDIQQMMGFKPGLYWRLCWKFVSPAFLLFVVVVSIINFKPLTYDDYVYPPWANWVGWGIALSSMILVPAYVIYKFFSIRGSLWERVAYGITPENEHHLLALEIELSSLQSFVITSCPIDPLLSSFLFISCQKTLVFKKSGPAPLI
# [15] = molecular target: Serotonin 2 (5-HT2) receptor (Rattus norvegicus, UniProt P30994+P08909+P14842); experiment: Binding affinity towards 5-hydroxytryptamine 2 receptor; format: protein assay
# [16] = tested on: Mus musculus; experiment: Ability to antagonise intraperitoneal dose; inactive (<10% antagonism) at 30 mgjkg is represented as I-30.; format: functional, organism-based; procedure, shortened: as §2
# [17] = molecular target: Sodium-dependent dopamine transporter (Rattus norvegicus) (UniProt P23977); experiment: Ability to inhibit the uptake of [3H]dopamine (DA) 0.1 uM concentration at rat brain synaptosomes; format: functional, subcellular; procedure, shortened: as §4
# [18] = molecular target: Norepinephrine transporter (Rattus norvegicus) (UniProt Q9WTR4); experiment: Ability to inhibit the uptake of [3H]norepinephrine (NE) 0.1 uM concentration at rat brain synaptosomes; format: functional, subcellular; procedure, shortened: as §4
# Sequence of Norepinephrine transporter (Rattus norvegicus) (Q9WTR4 as listed by the source): as the sequence (Q9WTR4 whole entry) above
# [19] = molecular target: Sodium-dependent serotonin transporter (Rattus norvegicus) (UniProt P31652); experiment: Ability to inhibit the uptake of [3H]- serotonin(5-HT) 0.1 uM concentration at rat brain synaptosomes; format: functional, subcellular; procedure, shortened: as §4
# [20] = tested on: Mus musculus; experiment: Ability to antagonise intraperitoneal dose; inactive (<10% antagonism) at 30 mg/kg is represented as I-30.; format: functional, organism-based; design: dose 30 mg/kg; procedure, shortened: as §2
# [21] = molecular target: Adrenergic receptor alpha-2 (Rattus norvegicus) (UniProt P22086+P19328+P22909); experiment: Binding affinity towards alpha-2 adrenergic receptor at 1.0 uM concentration; format: protein assay
# [22] = organism: Mus musculus; experiment: Gross behavioral effects ascertained in mice; S indicates significant stimulant properties.; format: functional, organism-based; procedure, shortened: as §3
# Sequence of Serotonin 2 (5-HT2) receptor (Rattus norvegicus) (P08909 whole entry, looked up): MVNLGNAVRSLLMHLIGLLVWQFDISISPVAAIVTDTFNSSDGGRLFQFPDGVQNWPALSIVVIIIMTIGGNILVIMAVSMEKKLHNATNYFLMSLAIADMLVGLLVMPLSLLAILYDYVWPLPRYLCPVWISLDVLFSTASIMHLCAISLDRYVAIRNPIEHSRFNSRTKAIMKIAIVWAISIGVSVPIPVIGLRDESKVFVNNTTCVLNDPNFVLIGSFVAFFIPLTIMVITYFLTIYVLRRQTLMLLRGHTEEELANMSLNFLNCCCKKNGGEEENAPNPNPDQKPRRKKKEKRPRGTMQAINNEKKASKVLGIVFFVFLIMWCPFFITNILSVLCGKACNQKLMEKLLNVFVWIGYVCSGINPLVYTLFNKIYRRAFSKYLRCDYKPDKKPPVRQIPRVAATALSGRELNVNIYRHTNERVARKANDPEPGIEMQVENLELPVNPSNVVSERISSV
# Sequence of Serotonin 2 (5-HT2) receptor (Rattus norvegicus) (P14842 whole entry, looked up): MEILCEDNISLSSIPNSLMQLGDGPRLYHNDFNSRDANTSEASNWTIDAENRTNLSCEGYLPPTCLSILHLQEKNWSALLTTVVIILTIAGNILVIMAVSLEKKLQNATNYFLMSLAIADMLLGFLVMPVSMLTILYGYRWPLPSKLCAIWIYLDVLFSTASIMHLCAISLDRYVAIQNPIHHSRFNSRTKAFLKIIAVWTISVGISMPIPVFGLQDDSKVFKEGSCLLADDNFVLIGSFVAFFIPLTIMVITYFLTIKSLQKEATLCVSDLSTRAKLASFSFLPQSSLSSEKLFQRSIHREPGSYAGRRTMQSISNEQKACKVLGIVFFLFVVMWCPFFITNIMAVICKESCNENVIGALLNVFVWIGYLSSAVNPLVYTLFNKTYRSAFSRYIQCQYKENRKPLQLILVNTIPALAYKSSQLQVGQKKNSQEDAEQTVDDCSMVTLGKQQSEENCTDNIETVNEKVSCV
# Sequence of Serotonin 2 (5-HT2) receptor (Rattus norvegicus) (P30994 whole entry, looked up): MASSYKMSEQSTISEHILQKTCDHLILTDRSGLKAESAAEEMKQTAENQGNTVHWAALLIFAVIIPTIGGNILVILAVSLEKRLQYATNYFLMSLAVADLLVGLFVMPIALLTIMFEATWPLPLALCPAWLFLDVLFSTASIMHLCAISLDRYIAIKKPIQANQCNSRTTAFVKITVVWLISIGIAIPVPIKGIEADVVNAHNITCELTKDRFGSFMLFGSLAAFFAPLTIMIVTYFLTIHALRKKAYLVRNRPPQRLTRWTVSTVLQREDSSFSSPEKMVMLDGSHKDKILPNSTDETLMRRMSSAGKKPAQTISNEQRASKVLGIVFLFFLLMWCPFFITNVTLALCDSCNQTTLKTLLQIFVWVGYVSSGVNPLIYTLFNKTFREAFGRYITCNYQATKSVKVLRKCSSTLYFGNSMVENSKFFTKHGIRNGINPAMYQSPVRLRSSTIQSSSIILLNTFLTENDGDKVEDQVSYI
Compound,inhibition [1] [%],inhibition [5] [%],inhibition [6] [%],Ki [9] [nM],Ki [13] [nM],Ki [14] [nM],ED50 [2] [mg/kg],ED50 [3] [mg/kg],behavior [4],other results
Br.Clc1ccccc1[C@@H]1CN2CCC[C@H]2c2ccccc21,10,,54,41,,,2.5,> 30,Partial stimulant,Inhibition [7]: 41%; inhibition [8]: 19%; inhibition [10]: 9%
FC(F)(F)c1cccc([C@@H]2CN3CCC[C@H]3c3ccccc32)c1,,,,86,,,,,Partial stimulant,Ki [15]: 29 nM; ED50 [16]: inactive; inhibition [17]: 8%; inhibition [18]: 23%; inhibition [19]: 9%
O=C(CCCN1CCC(O)(c2ccc(Cl)cc2)CC1)c1ccc(F)cc1,,58,,,,,,,,
C[C@@H]1[C@@H](c2ccccc2)c2ccccc2[C@@H]2CCCN12,,,,,,,,,Weak,ED50 [20]: inactive; ED50 [16]: inactive; inhibition [17]: 0%; inhibition [18]: 4%; inhibition [19]: 12%
Br.Clc1cccc([C@@H]2CN3CCC[C@@H]3c3ccccc32)c1,,,,,2.5,0.45,< 1,~0.1,,Ki [15]: 49 nM; behavior [22]: Stimulant

# More lines, main results first:
inhibition [1] [%],inhibition [5] [%],inhibition [6] [%],Ki [9] [nM],Ki [13] [nM],Ki [14] [nM],Compound,ED50 [2] [mg/kg],ED50 [3] [mg/kg],behavior [4],other results
74,45,,,,,COc1ccccc1[C@@H]1CN2CCC[C@@H]2c2ccccc21,~0.3,~0.6,Partial stimulant,
,,28,,,,Br.CSc1ccc([C@@H]2CN3CCC[C@H]3c3ccccc32)cc1,10.9,> 75,,inhibition [11]: 0%; inhibition [12]: 43%
2,31,17,29,~2000,164,Br.COc1cc([C@@H]2CN3CCC[C@@H]3c3ccccc32)cc(OC)c1OC,2.5,> 60,Partial stimulant,
,31,,,,,CSc1ccc([C@@H]2CN3CCC[C@@H]3c3ccccc32)cc1 (stereo in doubt; (+)-48b),,,,
,,-1,,71.9,3.4,Br.COc1ccc([C@@H]2CN3CCC[C@@H]3c3ccccc32)cc1OC,0.13,2,Partial stimulant,inhibition [11]: -1%; inhibition [12]: 58%; inhibition [21]: 15%

# Reference: ChEMBL document CHEMBL1123812, “Pyrroloisoquinoline antidepressants. 2. In-depth exploration of structure-activity relationships” (J Med Chem, 1987)
